The source made the active and inactive calls. The rule behind the calls is not given here.
Experiments:
hERG (KCNH2) [1] = molecular target: T1, hERG (KCNH2) (Homo sapiens, UniProt Q12809); test: Inhibition of human ERG expressed in HEK293 cells assessed as membrane depolarization at 3 uM by patch-clamp method; type: cell-based; settings: HEK293 cells that express hERG
Histamine H3 receptor [2] = molecular target: T2, Histamine H3 receptor (Homo sapiens, UniProt Q9Y5N1); test: Antagonist activity at human histamine H3 receptor expressed in HEK293 cells assessed by forskolin induced cAMP response element activation after 5 hrs by luciferase reporter gene assay; type: functional, cell-based
hERG (KCNH2) [3] = molecular target: T1, hERG (KCNH2); test: Inhibition of human ERG expressed in HEK293 cells assessed as membrane depolarization at 100 nM by patch-clamp method; type: cell-based; settings: HEK293 cells that express hERG
[4] = Antioxidant activity assessed as ABTS free radical scavenging activity after 6 mins by spectrophotometry; type: functional
Summary of the method: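 ABTS (7 mM in water) reacted with 2.45 mM potassium persulfate (final), held in dark at room temperature ≥18 h to form radical cation, then serially diluted. Antioxidant added, mixed by pipette bubbling; absorbance at 415 nm read 6 min after addition, equilibrated at 30 °C. Each treatment repeated three times; melatonin as comparator.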

[5] = molecular target: Histamine H2 receptor (Homo sapiens) (UniProt P25021); test: Antagonist activity at human histamine H2 receptor expressed in HEK293 cells assessed by forskolin induced cAMP response element activation after 5 hrs by luciferase reporter gene assay; type: functional, cell-based
Summary of the method: (§1)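 Stable HEK-293 lines co-transfected with human H1, H2 or H4 receptor plus pCRE-Luc (G418 800 µg/mL selection), grown overnight to 90–95% confluence. Cells got 10 µM forskolin plus graded compound concentrations with 5 µM histamine in serum-free DMEM, 5 h at 37 °C. Read-out was firefly luciferase. Triplicate points, three separate experiments.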

[6] = molecular target: Histamine H4 receptor (Homo sapiens) (UniProt Q9H3N8); test: Antagonist activity at human histamine H4 receptor expressed in HEK293 cells assessed by forskolin induced cAMP response element activation after 5 hrs by luciferase reporter gene assay; type: functional, cell-based; summary of the method: as §1
Histamine H3 receptor [7] = molecular target: T2, Histamine H3 receptor; test: Displacement of […] from human histamine H3 receptor expressed in HEK293 cells after 90 to 120 mins by liquid scintillation counting; type: cell-based
[8] = molecular target: Histamine H1 receptor (Homo sapiens) (UniProt P35367); test: Antagonist activity at human histamine H1 receptor expressed in HEK293 cells assessed by forskolin induced cAMP response element activation after 5 hrs by luciferase reporter gene assay; type: functional, cell-based; summary of the method: as §1
Chain of Histamine H1 receptor (Homo sapiens) (P35367 whole entry): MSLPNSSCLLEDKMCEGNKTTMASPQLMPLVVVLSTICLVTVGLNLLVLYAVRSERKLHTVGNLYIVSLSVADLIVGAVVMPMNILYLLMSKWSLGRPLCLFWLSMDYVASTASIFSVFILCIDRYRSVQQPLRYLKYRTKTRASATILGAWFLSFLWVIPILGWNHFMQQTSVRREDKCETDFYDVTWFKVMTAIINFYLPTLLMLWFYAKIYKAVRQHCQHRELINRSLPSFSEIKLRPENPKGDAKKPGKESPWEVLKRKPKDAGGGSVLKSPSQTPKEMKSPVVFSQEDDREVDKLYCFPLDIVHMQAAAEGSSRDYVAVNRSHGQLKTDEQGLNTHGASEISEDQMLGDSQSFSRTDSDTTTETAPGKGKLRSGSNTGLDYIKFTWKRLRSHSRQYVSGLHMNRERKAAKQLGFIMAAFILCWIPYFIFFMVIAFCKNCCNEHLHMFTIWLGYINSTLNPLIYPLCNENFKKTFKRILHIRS

T1 sequence (Q12809 whole entry): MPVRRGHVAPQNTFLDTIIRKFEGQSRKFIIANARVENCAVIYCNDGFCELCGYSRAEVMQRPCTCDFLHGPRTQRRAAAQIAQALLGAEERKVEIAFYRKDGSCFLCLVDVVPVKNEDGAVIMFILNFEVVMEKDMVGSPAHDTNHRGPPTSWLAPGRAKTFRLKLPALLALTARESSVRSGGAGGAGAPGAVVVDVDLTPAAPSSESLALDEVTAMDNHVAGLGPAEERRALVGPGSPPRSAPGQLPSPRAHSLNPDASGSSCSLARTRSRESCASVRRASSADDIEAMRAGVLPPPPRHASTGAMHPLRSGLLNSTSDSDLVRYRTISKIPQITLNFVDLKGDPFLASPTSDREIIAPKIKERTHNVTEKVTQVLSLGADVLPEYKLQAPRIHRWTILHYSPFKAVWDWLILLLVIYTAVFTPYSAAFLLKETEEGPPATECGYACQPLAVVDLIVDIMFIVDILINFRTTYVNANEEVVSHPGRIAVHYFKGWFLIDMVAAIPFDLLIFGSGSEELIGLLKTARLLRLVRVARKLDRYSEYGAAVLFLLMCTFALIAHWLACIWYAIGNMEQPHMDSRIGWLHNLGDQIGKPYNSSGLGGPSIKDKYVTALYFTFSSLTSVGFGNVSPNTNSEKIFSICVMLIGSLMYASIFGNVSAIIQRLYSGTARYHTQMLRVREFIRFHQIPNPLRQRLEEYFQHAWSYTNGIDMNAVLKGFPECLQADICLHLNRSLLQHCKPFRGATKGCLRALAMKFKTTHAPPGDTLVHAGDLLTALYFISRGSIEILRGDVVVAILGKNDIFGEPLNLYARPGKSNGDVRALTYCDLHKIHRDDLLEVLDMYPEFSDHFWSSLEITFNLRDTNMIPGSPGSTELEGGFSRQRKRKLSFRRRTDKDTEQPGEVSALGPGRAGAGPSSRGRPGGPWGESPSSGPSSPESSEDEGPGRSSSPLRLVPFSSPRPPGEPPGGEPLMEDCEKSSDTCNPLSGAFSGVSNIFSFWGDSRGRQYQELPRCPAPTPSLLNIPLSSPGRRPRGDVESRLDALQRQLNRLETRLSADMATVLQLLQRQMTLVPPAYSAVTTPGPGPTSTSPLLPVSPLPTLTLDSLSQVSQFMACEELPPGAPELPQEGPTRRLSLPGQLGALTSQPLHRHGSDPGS
T2 sequence (Q9Y5N1 whole entry): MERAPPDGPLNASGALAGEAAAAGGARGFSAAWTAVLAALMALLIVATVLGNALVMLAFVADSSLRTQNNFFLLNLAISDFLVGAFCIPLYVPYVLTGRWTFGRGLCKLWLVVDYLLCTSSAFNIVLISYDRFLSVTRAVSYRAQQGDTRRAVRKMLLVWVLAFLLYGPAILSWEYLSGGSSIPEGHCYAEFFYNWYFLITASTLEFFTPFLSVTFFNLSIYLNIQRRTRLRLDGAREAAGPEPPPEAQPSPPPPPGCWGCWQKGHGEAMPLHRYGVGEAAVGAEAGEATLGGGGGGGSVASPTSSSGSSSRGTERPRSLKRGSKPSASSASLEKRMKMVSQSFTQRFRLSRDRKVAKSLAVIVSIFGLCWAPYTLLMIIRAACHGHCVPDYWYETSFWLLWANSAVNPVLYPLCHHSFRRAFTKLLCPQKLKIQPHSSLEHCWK
Chain of Histamine H2 receptor (Homo sapiens) (P25021 whole entry): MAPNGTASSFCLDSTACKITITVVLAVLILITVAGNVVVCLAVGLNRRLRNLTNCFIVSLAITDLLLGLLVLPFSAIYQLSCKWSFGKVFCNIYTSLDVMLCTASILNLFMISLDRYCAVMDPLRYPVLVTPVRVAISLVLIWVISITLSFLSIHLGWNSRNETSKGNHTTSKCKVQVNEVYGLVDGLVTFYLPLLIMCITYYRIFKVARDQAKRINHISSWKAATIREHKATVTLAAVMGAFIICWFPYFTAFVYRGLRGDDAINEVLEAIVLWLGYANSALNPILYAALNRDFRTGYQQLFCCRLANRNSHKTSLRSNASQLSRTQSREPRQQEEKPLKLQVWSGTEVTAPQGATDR
Chain of Histamine H4 receptor (Homo sapiens) (Q9H3N8 whole entry): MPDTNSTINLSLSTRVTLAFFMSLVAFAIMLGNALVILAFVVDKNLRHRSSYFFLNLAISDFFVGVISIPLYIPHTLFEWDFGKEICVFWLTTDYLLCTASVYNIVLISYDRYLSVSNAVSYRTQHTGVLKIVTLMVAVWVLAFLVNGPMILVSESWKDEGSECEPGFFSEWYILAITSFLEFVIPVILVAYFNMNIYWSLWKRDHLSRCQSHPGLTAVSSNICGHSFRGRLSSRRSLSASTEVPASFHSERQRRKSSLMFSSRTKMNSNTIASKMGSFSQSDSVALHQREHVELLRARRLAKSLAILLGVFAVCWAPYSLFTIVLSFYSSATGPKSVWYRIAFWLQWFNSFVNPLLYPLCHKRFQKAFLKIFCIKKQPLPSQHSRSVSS

c1ccc2c(CCNc3ccc(CN4CCCCC4)cc3)c[nH]c2c1
inhibition at 3 µM (hERG (KCNH2) [1]): 87%
IC50 (Histamine H3 receptor [2]): 80 nM

O=C(Cc1c[nH]c2ccccc12)Oc1ccc(CN2CCCCC2)cc1
IC50 (Histamine H3 receptor [2]): 1040 nM

c1ccc2c(CCCNc3ccc(CN4CCOCC4)cc3)c[nH]c2c1
IC50 (Histamine H3 receptor [2]): 490 nM

O=C(Nc1ccc(CN2CCCCC2)cc1)c1c[nH]c2ccccc12
IC50 (Histamine H3 receptor [2]): 1210 nM

c1ccc2c(CCNc3ccc(CN4CCCC4)cc3)c[nH]c2c1
inhibition at 3 µM (hERG (KCNH2) [1]): 73%
IC50 (Histamine H3 receptor [2]): 180 nM

O=C(Oc1ccc(CN2CCCCC2)cc1)c1c[nH]c2ccccc12
IC50 (Histamine H3 receptor [2]): 2030 nM

O=C(Cc1c[nH]c2ccccc12)Nc1ccc(CN2CCCC2)cc1
IC50 (Histamine H3 receptor [2]): 1370 nM

COc1cc(N)c(Cl)cc1C(=O)NC1CCN(CCCOc2ccc(F)cc2)CC1OC (stereo not drawn) [CISAPRIDE]
inhibition at 0.1 µM (hERG (KCNH2) [3]): 89%

O=C(Cc1c[nH]c2ccccc12)Oc1ccc(CN2CCOCC2)cc1
inhibition at 3 µM (hERG (KCNH2) [1]): 12%
IC50 [4]: 5320 nM
IC50 (Histamine H3 receptor [2]): 790 nM

CCN(CC)Cc1ccc(NC(=O)CCc2c[nH]c3ccccc23)cc1
IC50 (Histamine H3 receptor [2]): > 10000 nM

O=C(CCc1c[nH]c2ccccc12)Nc1ccc(CN2CCCC2)cc1
IC50 (Histamine H3 receptor [2]): > 10000 nM

c1ccc2c(CCNc3ccc(CN4CCOCC4)cc3)c[nH]c2c1
Activity [5]: inactive
Activity [6]: inactive
Ki (Histamine H3 receptor [7]): 4.26 nM
inhibition at 3 µM (hERG (KCNH2) [1]): 54%
IC50 [4]: 3050 nM
IC50 (Histamine H3 receptor [2]): 49 nM
Activity [8]: inactive

O=C(Cc1c[nH]c2ccccc12)Nc1ccc(CN2CCOCC2)cc1
inhibition at 3 µM (hERG (KCNH2) [1]): 6%
IC50 [4]: 4710 nM
IC50 (Histamine H3 receptor [2]): 2190 nM

O=C(Cc1c[nH]c2ccccc12)Oc1ccc(CN2CCCC2)cc1
IC50 (Histamine H3 receptor [2]): 2460 nM

O=C(CCc1c[nH]c2ccccc12)Nc1ccc(CN2CCOCC2)cc1
IC50 (Histamine H3 receptor [2]): > 10000 nM

CCN(CC)Cc1ccc(NC(=O)Cc2c[nH]c3ccccc23)cc1
IC50 (Histamine H3 receptor [2]): 3500 nM

O=C(CCc1c[nH]c2ccccc12)Oc1ccc(CN2CCCC2)cc1
IC50 (Histamine H3 receptor [2]): > 10000 nM

c1ccc2c(CNc3ccc(CN4CCCCC4)cc3)c[nH]c2c1
IC50 (Histamine H3 receptor [2]): 540 nM

O=C(CCc1c[nH]c2ccccc12)Oc1ccc(CN2CCOCC2)cc1
IC50 (Histamine H3 receptor [2]): > 10000 nM

COc1ccc2[nH]cc(CCNC(C)=O)c2c1 [MELATONIN]
IC50 [4]: 1920 nM

O=C(Cc1c[nH]c2ccccc12)Nc1ccc(CN2CCCCC2)cc1
IC50 (Histamine H3 receptor [2]): 2840 nM

O=C(CCc1c[nH]c2ccccc12)Nc1ccc(CN2CCCCC2)cc1
IC50 (Histamine H3 receptor [2]): > 10000 nM

O=C(CCc1c[nH]c2ccccc12)Oc1ccc(CN2CCCCC2)cc1
IC50 (Histamine H3 receptor [2]): > 10000 nM

CCN(CC)Cc1ccc(NCCc2c[nH]c3ccccc23)cc1
IC50 (Histamine H3 receptor [2]): 290 nM

CCN(CC)Cc1ccc(OC(=O)Cc2c[nH]c3ccccc23)cc1
IC50 (Histamine H3 receptor [2]): 4610 nM

CCN(CC)Cc1ccc(OC(=O)CCc2c[nH]c3ccccc23)cc1
IC50 (Histamine H3 receptor [2]): > 10000 nM

— ChEMBL document CHEMBL2417548, “Design and synthesis of novel 3-substituted-indole derivatives as selective H3 receptor antagonists and potent free radical scavengers” (Bioorg Med Chem, 2013)
